ChEMBL document CHEMBL1126914 (J Med Chem, 1993)
Square brackets hold non-standard residues; d marks the D form. Peptide text beside a SMILES is read from it. Tic = O=C(O)[C@@H]1Cc2ccccc2CN1; Aic = NC1(C(=O)O)Cc2ccccc2C1

How the values were obtained:
[1] = target: Delta-type opioid receptor (Rattus norvegicus, UniProt P33533); assay: Binding affinity was determined on delta [3H]DPDPE site in rat brain synaptosomes by radioreceptor assay; type: subcellular
In short: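 δ sites labelled with 0.62 nM [3H]DPDPE; rat brain (minus cerebella) P2 synaptosomes, preincubated to remove endogenous opioids, 1.6 mg protein; 2 h at 22 °C in duplicate. Nonspecific defined with 1 μM DPDPE. Rapid filtration on GF/C filters with ice-cold buffered BSA washes; liquid scintillation counting; Ki from IC50 by Cheng–Prusoff.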

[2] = target: Mu-type opioid receptor (Rattus norvegicus, UniProt P33535); assay: Binding affinity was determined on mu [3H]DAGO site in rat brain synaptosomes by radioreceptor assay; type: subcellular
In short: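 μ sites labelled with 0.68 nM [3H]DAGO; rat brain (minus cerebella) P2 synaptosomes, preincubated to remove endogenous opioids, 1.6 mg protein; 2 h at 22 °C in duplicate. Nonspecific defined with 1 μM DAGO. Rapid filtration on GF/C filters, washes with ice-cold buffered BSA; scintillation counting; Ki via Cheng–Prusoff from IC50.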

[3] = Bioselectivity ratio of compound as guinea pig ileum to mouse vas deferens was determined; type: functional
In short: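 GPI/MVD ratio of IC50s. GPI: 2–3 cm segments in Krebs with 70 μM hexamethonium and 0.125 μM mepyramine, 36 °C, 95% O2/5% CO2; transmural 0.5 ms, 0.1 Hz pulses at 1.5× maximal (~30 V); isotonic recording. MVD: 33 °C, field stimulation 0.1 Hz, 1 ms, 40 V; isometric recording. IC50 is 50% twitch inhibition, from four experiments.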

Sequence of Mu-type opioid receptor (P33535 whole entry): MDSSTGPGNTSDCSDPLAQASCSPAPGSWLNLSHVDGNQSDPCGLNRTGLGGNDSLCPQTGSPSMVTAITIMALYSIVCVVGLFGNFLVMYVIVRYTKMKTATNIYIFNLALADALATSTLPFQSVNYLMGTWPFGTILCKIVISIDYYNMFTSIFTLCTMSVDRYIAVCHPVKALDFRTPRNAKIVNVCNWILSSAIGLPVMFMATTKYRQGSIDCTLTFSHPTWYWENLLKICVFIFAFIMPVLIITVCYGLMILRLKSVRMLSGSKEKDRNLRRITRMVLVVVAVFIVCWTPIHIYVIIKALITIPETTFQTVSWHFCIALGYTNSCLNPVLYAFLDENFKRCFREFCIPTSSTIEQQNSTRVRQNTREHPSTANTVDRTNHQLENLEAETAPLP
Sequence of Delta-type opioid receptor (P33533 whole entry): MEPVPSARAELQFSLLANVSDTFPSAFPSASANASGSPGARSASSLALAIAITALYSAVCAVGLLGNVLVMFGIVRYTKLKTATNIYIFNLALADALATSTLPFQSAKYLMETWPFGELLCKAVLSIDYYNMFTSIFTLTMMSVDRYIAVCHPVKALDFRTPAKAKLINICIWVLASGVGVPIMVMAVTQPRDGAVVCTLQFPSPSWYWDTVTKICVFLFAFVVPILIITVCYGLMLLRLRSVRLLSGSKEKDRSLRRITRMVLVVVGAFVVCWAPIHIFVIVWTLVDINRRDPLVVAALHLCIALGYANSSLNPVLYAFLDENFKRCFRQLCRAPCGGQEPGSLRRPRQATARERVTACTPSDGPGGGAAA

Row | SMILES | Ki [1] [nM] | Ki [2] [nM] | Ratio [3]
1 | CC(C)[C@H](NC(=O)[C@H](CC(=O)O)NC(=O)[C@H](Cc1ccc2ccccc2c1)NC(=O)[C@@H](C)NC(=O)[C@@H](N)Cc1ccc(O)cc1)C(=O)N[C@H](C(=O)NCC(N)=O)C(C)C | 10.7 | 770 | –
2 | COc1ccc(C[C@H](NC(=O)[C@@H](C)NC(=O)[C@@H](N)Cc2ccc(O)cc2)C(=O)N[C@@H](CC(=O)O)C(=O)N[C@H](C(=O)N[C@H](C(=O)NCC(N)=O)C(C)C)C(C)C)cc1 | 45.4 | 526 | –
3 | CC(C)[C@H](NC(=O)[C@H](CC(=O)O)NC(=O)C1(NC(=O)[C@@H](C)NC(=O)[C@@H](N)Cc2ccc(O)cc2)CCc2ccccc2C1)C(=O)N[C@H](C(=O)NCC(N)=O)C(C)C (single isomer, unassigned; 15) | 0.07 | 178 | 3522
4 | CC(C)[C@H](NC(=O)[C@H](CC(=O)O)NC(=O)[C@H](Cc1cnc[nH]1)NC(=O)[C@@H](C)NC(=O)[C@@H](N)Cc1ccc(O)cc1)C(=O)N[C@H](C(=O)NCC(N)=O)C(C)C | 45.5 | 3720 | –
5 | CC(C)[C@H](NC(=O)[C@H](CC(=O)O)NC(=O)[C@H](Cc1cccc2ccccc12)NC(=O)[C@@H](C)NC(=O)[C@@H](N)Cc1ccc(O)cc1)C(=O)N[C@H](C(=O)NCC(N)=O)C(C)C | 0.61 | 279 | –
6 | CC(C)[C@H](NC(=O)[C@H](CC(=O)O)NC(=O)[C@H](Cc1ccc(O)cc1)NC(=O)[C@@H](C)NC(=O)[C@@H](N)Cc1ccc(O)cc1)C(=O)N[C@H](C(=O)NCC(N)=O)C(C)C | 34 | 1180 | –
7 | CC(C)[C@H](NC(=O)[C@H](CC(=O)O)NC(=O)[C@@H](NC(=O)[C@@H](C)NC(=O)[C@@H](N)Cc1ccc(O)cc1)c1ccccc1)C(=O)N[C@H](C(=O)NCC(N)=O)C(C)C | 2.85 | 3750 | –
8 | CC(C)[C@H](NC(=O)[C@H](CC(=O)O)NC(=O)[C@](C)(Cc1ccccc1)NC(=O)[C@@H](C)NC(=O)[C@@H](N)Cc1ccc(O)cc1)C(=O)N[C@H](C(=O)NCC(N)=O)C(C)C (single isomer, unassigned; 6) | 69.1 | 1360 | >18
9 | CC(C)[C@H](NC(=O)[C@H](CC(=O)O)NC(=O)[C@H](Cc1ccccc1)NC(=O)[C@@H](C)NC(=O)[C@@H](N)Cc1ccc(O)cc1)C(=O)N[C@H](C(=O)NCC(N)=O)C(C)C [DELTORPHIN C] | 0.31 | 205 | –
10 | CC(C)[C@H](NC(=O)[C@H](CC(=O)O)NC(=O)[C@H](Cc1c[nH]c2ccccc12)NC(=O)[C@@H](C)NC(=O)[C@@H](N)Cc1ccc(O)cc1)C(=O)N[C@H](C(=O)NCC(N)=O)C(C)C | 2.34 | 323 | –
11 | CC(C)[C@H](NC(=O)[C@H](CC(=O)O)NC(=O)[C@H](CCc1ccccc1)NC(=O)[C@@H](C)NC(=O)[C@@H](N)Cc1ccc(O)cc1)C(=O)N[C@H](C(=O)NCC(N)=O)C(C)C | 4.84 | 326 | –
12 | CC(C)[C@H](NC(=O)[C@H](CC(=O)O)NC(=O)/C(=C\c1ccccc1)NC(=O)[C@@H](C)NC(=O)[C@@H](N)Cc1ccc(O)cc1)C(=O)N[C@H](C(=O)NCC(N)=O)C(C)C | 4.23 | 114 | –
13 | CC(C)[C@H](NC(=O)[C@H](CC(=O)O)NC(=O)[C@](C)(Cc1ccccc1)NC(=O)[C@@H](C)NC(=O)[C@@H](N)Cc1ccc(O)cc1)C(=O)N[C@H](C(=O)NCC(N)=O)C(C)C (single isomer, unassigned; 6a) | 48.6 | 3400 | >20
14 | CC(C)[C@H](NC(=O)[C@H](CC(=O)O)NC(=O)C1(NC(=O)[C@@H](C)NC(=O)[C@@H](N)Cc2ccc(O)cc2)Cc2ccccc2C1)C(=O)N[C@H](C(=O)NCC(N)=O)C(C)C (H-Y[dA][Aic]DVVG-NH2) | 0.2 | 56.2 | 900
15 | CC(C)[C@H](NC(=O)[C@H](CC(=O)O)NC(=O)[C@@H]1Cc2ccccc2CN1C(=O)[C@@H](C)NC(=O)[C@@H](N)Cc1ccc(O)cc1)C(=O)N[C@H](C(=O)NCC(N)=O)C(C)C (H-Y[dA][Tic]DVVG-NH2) | 90.2 | 7810 | >65
16 | CC(C)[C@H](NC(=O)[C@H](CC(=O)O)NC(=O)C1(NC(=O)[C@@H](C)NC(=O)[C@@H](N)Cc2ccc(O)cc2)CCc2ccccc2C1)C(=O)N[C@H](C(=O)NCC(N)=O)C(C)C (single isomer, unassigned; 15a) | 0.12 | 82.3 | 606
17 | CC(C)[C@H](NC(=O)[C@H](CC(=O)O)NC(=O)[C@H](Cc1ccccc1)N(C)C(=O)[C@@H](C)NC(=O)[C@@H](N)Cc1ccc(O)cc1)C(=O)N[C@H](C(=O)NCC(N)=O)C(C)C | 284 | 19000 | –
